The values below come from ChEMBL document CHEMBL1125468, “Extraordinarily potent antimalarial compounds: new, structurally simple, easily synthesized, tricyclic 1,2,4-trioxanes” (J Med Chem, 1992).

Test [1] relates to Plasmodium falciparum. In words: Parasite viability index for Plasmodium falciparum Indochina W2 by [3H]hypoxanthine uptake. In kind it is functional, organism-based.
Test [2] has as its system Plasmodium falciparum. In words: Inhibition of Plasmodium falciparum D6 (Sierra Leone) by [3H]hypoxanthine uptake. In kind it is functional, organism-based.
Test [3] in a line: Potency to inhibit African Sierra Leone(D-6) clone relative to artemisinin. The format is functional. The procedure, abridged: (§1)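 Ratio of artemisinin IC50 to test-compound IC50, both measured in the same [3H]hypoxanthine microdilution assay against the named clone. Parasites were at 0.5% parasitemia and 1% hematocrit, exposed for 24 h at 37 °C under low oxygen, then labelled for 18–20 h. IC50s came from a four-parameter logistic fit of duplicate wells.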

Test [4] can be described thus: Potency to inhibit Indochina(W-2) clone relative to artemisinin. In kind it is functional. In a few lines:
as §1

In brackets after ≈: the same amount, converted by molar mass. Some results are limits rather than exact numbers.

As a reminder, the IC50 is the concentration that gives 50% inhibition. A lower IC50 goes with higher potency. For the molecule `CCN(CC)C(=O)c1ccc(C(=O)OCC[C@@H]2CCC[C@@H]3CC[C@]4(C)OO[C@]32[C@@H](OC)O4)cc1`, the IC50 in the test with Plasmodium falciparum [1] and in the test with Plasmodium falciparum [2] was below 1.4 ng/mL in each case. Also, the Relative potency in test [3] is above 2.8; in test [4], above 1.
As to `CO[C@H]1O[C@]2(C)CC[C@H]3CCC[C@@H](CCOCc4c(C)noc4C)[C@]31OO2`, the values for the IC50 with Plasmodium falciparum [1] and with Plasmodium falciparum [2] were 0.5 ng/mL (≈ 1.31 nM) and 7.6 ng/mL (≈ 19.9 nM), respectively. Besides, the Relative potency in test [3] came out at 0.5; in test [4] it was 2.8.
In the case of `CO[C@H]1O[C@]2(C)CC[C@H]3CCC[C@@H](CCOC(=O)c4ccccc4)[C@]31OO2`, the results for the IC50 in the test on Plasmodium falciparum [1] and in the test on Plasmodium falciparum [2] were 8.2 ng/mL (≈ 21.8 nM) and 29.5 ng/mL (≈ 78.4 nM), respectively. Moreover, the Relative potency in test [3] stood at 0.1; in test [4] it was 0.2.
In the same order, the values of `COC(=O)c1ccccc1S(=O)(=O)OCC[C@@H]1CCC[C@@H]2CC[C@]3(C)OO[C@]21[C@@H](OC)O3` are 13.2 ng/mL (≈ 28.1 nM), 11.3 ng/mL (≈ 24 nM), 0.3 and 0.1.
Taken in the same sequence, the figures for `COCC[C@@H]1CCC[C@@H]2CC[C@]3(C)OO[C@]21[C@@H](OC)O3` were 3.7 ng/mL (≈ 12.9 nM), 10.7 ng/mL (≈ 37.4 nM), 0.4 and 0.4.
For `C=CCOCC[C@@H]1CCC[C@@H]2CC[C@]3(C)OO[C@]21[C@@H](OC)O3`, the IC50 amounted to 0.6 ng/mL (≈ 1.92 nM) in the test on Plasmodium falciparum [1] and 5.5 ng/mL (≈ 17.6 nM) in the test on Plasmodium falciparum [2]. Also, the values for the Relative potency in test [3] and in test [4] were 0.7 and 2.3, respectively.
Regarding `CO[C@H]1O[C@]2(C)CC[C@H]3CCC[C@@H](CCOS(=O)(=O)c4ccc(C)cc4)[C@]31OO2`, the IC50 came out at 1.9 ng/mL (≈ 4.45 nM) in the test with Plasmodium falciparum [1] and 5.6 ng/mL (≈ 13.1 nM) in the test on Plasmodium falciparum [2]. In addition, the Relative potency in test [3] and in test [4] was 0.7 each time.
Regarding `C[C@@H]1CC[C@H]2[C@@H](C)C(=O)O[C@@H]3O[C@@]4(C)CC[C@@H]1[C@]32OO4` [ARTEMISININ], the IC50 in the test on Plasmodium falciparum [1] came out at 1.4 ng/mL (≈ 4.96 nM); with Plasmodium falciparum [2], 3.9 ng/mL (≈ 13.8 nM). The Relative potency in test [3] and in test [4] was 1 each time.
Take `CO[C@H]1O[C@]2(C)CC[C@H]3CCC[C@@H](CCOS(=O)(=O)c4cccc5c(N(C)C)cccc45)[C@]31OO2`: the IC50 with Plasmodium falciparum [1] is 1.2 ng/mL (≈ 2.37 nM); in the test on Plasmodium falciparum [2] it was 16.3 ng/mL (≈ 32.2 nM). The Relative potency in test [3] worked out at 0.2; in test [4], 1.2.
Regarding `CO[C@H]1O[C@]2(C)CC[C@H]3CCC[C@@H](CCOC(=O)c4ccc(C(=O)O)cc4)[C@]31OO2`, the IC50 with Plasmodium falciparum [1] turned out to be 15.7 ng/mL (≈ 37.3 nM); with Plasmodium falciparum [2], 63.3 ng/mL (≈ 151 nM). Further, the Relative potency in test [3] and in test [4] was 0.1 throughout.
In the case of `CO[C@H]1O[C@]2(C)CC[C@H]3CCC[C@@H](CCOC(=O)N(c4ccccc4)c4ccccc4)[C@]31OO2`, the 50% inhibitory concentration (IC50) in the test with Plasmodium falciparum [1] is below 0.2 ng/mL; with Plasmodium falciparum [2] it was 0.9 ng/mL (≈ 1.92 nM). Also, the Relative potency in test [3] was 4.3; in test [4] it was above 7.
For `CCOP(=O)(OCC)OCC[C@@H]1CCC[C@@H]2CC[C@]3(C)OO[C@]21[C@@H](OC)O3`, the IC50 in the test on Plasmodium falciparum [1] was below 0.9 ng/mL; with Plasmodium falciparum [2] it was 1.1 ng/mL (≈ 2.69 nM). Besides, the Relative potency in test [3] was 3.5; in test [4], above 1.6.
`CO[C@H]1O[C@]2(C)CC[C@H]3CCC[C@@H](CCOC(=O)CNC(=O)OC(C)(C)C)[C@]31OO2`: the IC50 in the test with Plasmodium falciparum [1] came to 2.5 ng/mL (≈ 5.82 nM); in the test on Plasmodium falciparum [2] it was 3.5 ng/mL (≈ 8.15 nM). The Relative potency in test [3] was found to be 1.1; in test [4], 0.6.
Taken in the same sequence, the figures for `CO[C@H]1O[C@]2(C)CC[C@H]3CCC[C@@H](CCOC(=O)c4ccc(C(=O)OCCN(C)C)cc4)[C@]31OO2` were 3.3 ng/mL (≈ 6.71 nM), 12.6 ng/mL (≈ 25.6 nM), 0.3 and 0.4.
For the molecule `COC(=O)c1ccc(C(=O)OCC[C@@H]2CCC[C@@H]3CC[C@]4(C)OO[C@]32[C@@H](OC)O4)cc1`, the IC50 was below 1.2 ng/mL in the test on Plasmodium falciparum [1] and above 1.2 ng/mL in the test with Plasmodium falciparum [2]. For the same molecule, the Relative potency in test [3] was above 3.3; in test [4], above 1.2.
Regarding `CO[C@H]1O[C@]2(C)CC[C@H]3CCC[C@@H](CCOCc4ccccc4)[C@]31OO2`, the results for the IC50 in the test on Plasmodium falciparum [1] and in the test with Plasmodium falciparum [2] were 0.4 ng/mL (≈ 1.1 nM) and 5.4 ng/mL (≈ 14.9 nM), respectively. Moreover, the values for the Relative potency in test [3] and in test [4] were 0.7 and 3.5, respectively.
Taken in the same sequence, the figures for `CCN(CC)C(=O)OCC[C@@H]1CCC[C@@H]2CC[C@]3(C)OO[C@]21[C@@H](OC)O3` were below 0.4 ng/mL, 1.7 ng/mL (≈ 4.58 nM), 2.3 and above 3.5.
For the molecule `CO[C@H]1O[C@]2(C)CC[C@H]3CCC[C@@H](CCOC(=O)N(C)C)[C@]31OO2`, the IC50 with Plasmodium falciparum [1] turned out to be 0.8 ng/mL (≈ 2.33 nM); in the test with Plasmodium falciparum [2], 2.9 ng/mL (≈ 8.44 nM). Moreover, the Relative potency amounted to 1.3 in test [3] and 1.8 in test [4].
